Converted amounts (≈) assume the structure as drawn. The source made the active and inactive calls. The calls are words filed in the database; no cut-off is given here.
How the values were obtained:
[1] = Stability in simulated gastric fluid at pH 1.2 assessed as relative difference measured after 15 mins in presence of pepsin by HPLC analysis; type: ADME; conditions: isolated protein, pH 1.2, 0.25 h
Outline: (§1)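 Incubation in simulated gastric fluid (pH 1.2, pepsin) or simulated intestinal fluid (pH 6.8, pancreatin). Aliquots deproteinized with ice-cold acetonitrile, centrifuged at 4°C and 12000 rpm for 10 min, filtered, analyzed by HPLC. RD% = (Ci − Cf)/Ci × 100. Stable if RD < 5%. Means of three experiments.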

[2] = Stability in simulated gastric fluid at pH 1.2 assessed as relative difference measured after 30 mins in presence of pepsin by HPLC analysis; type: ADME; conditions: isolated protein, pH 1.2, 0.5 h; outline: as §1
[3] = Stability in simulated intestinal fluid at pH 6.8 assessed as relative difference measured after 30 mins in presence of pancreatin by HPLC analysis; type: ADME; conditions: simulated gi fluid, pH 6.8, 0.5 h; outline: as §1
Erythrocyte [4] = assay: Cytoprotective activity against H2O2-induced oxidative damage in human RBC assessed as recovery of H2O2-induced cell death at 50 to 100 uM measured after 72 hrs by MTT assay relative to control; type: functional; conditions: dose 50-100 µM
Erythrocyte [5] = assay: Antioxidant activity in human RBC assessed as increase in total antioxidant capacity level up to 400 ug/ml measured after 72 hrs relative to control; type: functional; conditions: dose microg/ml <=400
SH-SY5Y [6] = assay: Neuroprotective activity against amyloid beta (1 to 42)-induced toxicity in human SH-SY5Y cells assessed as increase in cell viability at 1 to 250 mg/l measured after 48 hrs by MTT assay; type: functional, cell-based; conditions: dose 1-250 mg/L
Outline: (§2)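 SH-SY5Y cells grown in DMEM/F12 with 10% FBS and differentiated with retinoic acid (10 μM), seeded at 1×10^4 per well and cultured 24 h. Cells were given hybrids at 1–250 mg/L with or without Aβ1-42 (20 μM) for 48 h. MTT (5 mg/mL) added for 4 h at 37°C, DMSO solubilization, read at 570/630 nm. LDH read at 450 nm. Five independent experiments.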

Erythrocyte [7] = assay: Cytoprotective activity against H2O2-induced oxidative damage in human RBC assessed as increase in cell viability measured after 72 hrs by MTT assay; type: functional, cell-based
[8] = Stability in simulated gastric fluid at pH 1.2 assessed as relative difference measured after 60 mins in presence of pepsin by HPLC analysis; type: ADME; conditions: isolated protein, pH 1.2, 1 h; outline: as §1
SH-SY5Y [9] = assay: Neuroprotective activity against amyloid beta (1 to 42)-induced apoptosis in human SH-SY5Y cells assessed as necrotic cells at IC50 measured after 48 hrs by Annexin-V/Propidium iodide staining based flow cytometry (reference value: 6.99%); type: functional
[10] = Stability in human plasma assessed as observed rate constant by HPLC analysis; type: ADME, cell-free
Outline: (§3)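 Compound stock added to human plasma pre-warmed to 37°C and diluted with 0.02 M phosphate buffer (pH 7.4) to 80% plasma. 100 μL samples taken over time, quenched with 200 μL cold acetonitrile, centrifuged, and supernatant analyzed by HPLC. t½ and kobs are means of three experiments.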

[11] = Solubility of compound in water by HPLC analysis; type: physicochemical
Erythrocyte [12] = assay: Cytoprotective activity against H2O2-induced oxidative damage in human RBC assessed as restoration of antioxidant activity at 100 uM measured after 72 hrs by TAC assay relative to control; type: functional
Erythrocyte [13] = assay: Cytoprotective activity against H2O2-induced oxidative damage in human RBC assessed as increase in cell viability measured after 72 hrs by LDH release assay; type: functional, cell-based
Outline: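 Heparinized whole blood cultured with phytohemagglutinin. Cells were co-incubated with 50 or 100 μM hybrid and H2O2 (25 μM). Viability was read by MTT: lymphocytes at 2×10^5 per well, MTT 4 h at 37°C, formazan dissolved in DMSO, absorbance 570 nm. LDH release was measured on 100 μL medium with a commercial kit. Results are relative to untreated control.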

SH-SY5Y [14] = assay: Neuroprotective activity against amyloid beta (1 to 42)-induced apoptosis in human SH-SY5Y cells assessed as late apoptotic cells at IC50 measured after 48 hrs by Annexin-V/Propidium iodide staining based flow cytometry (reference value: 33.72%); type: functional
[15] = Stability in simulated intestinal fluid at pH 6.8 assessed as relative difference measured after 120 mins in presence of pancreatin by HPLC analysis; type: ADME; conditions: simulated gi fluid, pH 6.8, 2 h; outline: as §1
[16] = Stability in simulated intestinal fluid at pH 6.8 assessed as relative difference measured after 15 mins in presence of pancreatin by HPLC analysis; type: ADME; conditions: simulated gi fluid, pH 6.8, 0.25 h; outline: as §1
[17] = Stability in simulated intestinal fluid at pH 6.8 assessed as relative difference measured after 60 mins in presence of pancreatin by HPLC analysis; type: ADME; conditions: simulated gi fluid, pH 6.8, 1 h; outline: as §1
Erythrocyte [18] = assay: Cytoprotective activity against H2O2-induced oxidative damage in human RBC assessed as restoration of antioxidant activity at 50 uM measured after 72 hrs by TAC assay relative to control; type: functional
Erythrocyte [19] = assay: Cytoprotective activity against H2O2-induced oxidative damage in human RBC assessed as restoration of antioxidant activity measured after 72 hrs by TAC assay; type: functional, cell-based
[20] = Half life in human plasma by HPLC analysis; type: ADME, cell-free; outline: as §3
SH-SY5Y [21] = assay: Neuroprotective activity against amyloid beta (1 to 42)-induced apoptosis in human SH-SY5Y cells assessed as early apoptotic cells at IC50 measured after 48 hrs by Annexin-V/Propidium iodide staining based flow cytometry (reference value: 0.74%); type: functional
SH-SY5Y [22] = assay: Neuroprotective activity against amyloid beta (1 to 42)-induced toxicity in human SH-SY5Y cells assessed as increase in cell viability at 1 to 250 mg/l measured after 48 hrs by LDH release assay; type: functional, cell-based; conditions: dose 1-250 mg/L; outline: as §2
SH-SY5Y [23] = assay: Cytotoxicity against human SH-SY5Y cells assessed as reduction in cell viability at 1 to 250 mg/l measured after 48 hrs by MTT assay; type: cell-based; conditions: dose 1-250 mg/L; outline: as §2
Erythrocyte [24] = assay: Cytoprotective activity against H2O2-induced oxidative damage in human RBC assessed as recovery of H2O2-induced cell death at 50 to 100 uM measured after 72 hrs by LDH release assay relative to control; type: functional; conditions: dose 50-100 µM
Outline: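 Heparinised human whole blood cultured in phytohemagglutinin-containing chromosome medium and co-incubated with hybrids and H2O2 at 37C for 72 h. LDH released into the culture medium was measured with a commercial kit. Triton X-100 served as positive control, with untreated cultures as reference. Cytoprotection was expressed as viability relative to control.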

[25] = Stability in simulated intestinal fluid at pH 6.8 assessed as relative difference measured after 180 mins in presence of pancreatin by HPLC analysis; type: ADME; conditions: simulated gi fluid, pH 6.8, 3 h; outline: as §1
[26] = Stability in simulated intestinal fluid at pH 6.8 assessed as hydrolysis measured immediately in presence of pancreatin by HPLC analysis; type: ADME; conditions: simulated gi fluid; outline: as §1
Erythrocyte [27] = assay: Cytoprotective activity against H2O2-induced oxidative damage in human RBC assessed as restoration of antioxidant activity at 50 to 100 uM measured after 72 hrs by TAC assay relative to control; type: functional; conditions: dose 50-100 µM
SH-SY5Y [28] = assay: Neuroprotective activity against amyloid beta (1 to 42)-induced apoptosis in human SH-SY5Y cells assessed as decrease in DNA fragmentation at IC50 measured after 48 hrs by Hoechst 33258 staining based fluorescence microscopic assay; type: functional, cell-based
Outline: (§4)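 Differentiated SH-SY5Y cells, 4×10^4 per well, exposed 48 h to Aβ1-42 (20 μM) with or without hybrid. Fixed in 4% paraformaldehyde for 30 min, stained with Hoechst 33258 for 15 min. Nuclear chromatin condensation and DNA fragmentation scored by fluorescence microscopy at ×200.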

SH-SY5Y [29] = assay: Neuroprotective activity against amyloid beta (1 to 42)-induced apoptosis in human SH-SY5Y cells assessed as decrease in DNA condensation at IC50 measured after 48 hrs by Hoechst 33258 staining based fluorescence microscopic assay; type: functional, cell-based; outline: as §4

SMILES	fold change (FC) [1] [%]	fold change (FC) [2] [%]	fold change (FC) [3] [%]	Activity (Erythrocyte [4]) [%]	Activity (Erythrocyte [5]) [%]	Activity (SH-SY5Y [6])	Activity (Erythrocyte [7])	fold change (FC) [8] [%]	Activity (SH-SY5Y [9]) [%]	K [10] [h⁻¹]	solubility [11] [µg/mL]	Activity (Erythrocyte [13])	Activity (SH-SY5Y [14]) [%]	fold change (FC) [15] [%]	fold change (FC) [16] [%]	fold change (FC) [17] [%]	half-life [20] [h]	Activity (SH-SY5Y [22])	Activity (SH-SY5Y [23])	fold change (FC) [25] [%]	further results
COc1ccc(/C=C/C(=O)OCCOCCNC(=O)CCCCC2CCSS2)cc1OC (stereo not drawn)	5.6	7.35	21.06	0.5	2	Active	Dose-dependent effect	30.76	1.6	0.042	10 (≈ 20.7 µM)	Dose-dependent effect	15.39	31.38	12.01	27.2	17.2	Active	Non-Toxic	40.3	Activity (Erythrocyte [12]): 29.2%; Activity (Erythrocyte [18]): 12.5%; Activity (Erythrocyte [19]): Dose-dependent effect; Activity (SH-SY5Y [21]): 2.85%; Activity (Erythrocyte [24]): 0.4%
COc1ccc(CC(=O)OCCCNC(=O)CCCCC2CCSS2)cc1OC (stereo not drawn)	15.23	35.89				Active		60.98		1.146	110 (≈ 249 µM)						0.62	Active	Non-Toxic		Stabilty [26]: Unstable
O=C1O[C@H]([C@@H](O)CO)C(O)=C1O [ASCORBIC ACID]					10.7																
O=C(CCCCC1CCSS1)NCCCOC(=O)Cc1ccc(O)c(O)c1 (stereo not drawn)	72.4	86.54				Active		100		0.93	933 (≈ 2260 µM)						0.75	Active	Non-Toxic		Stabilty [26]: Unstable
O=C(CCCCC1CCSS1)NCCCNC(=O)Cc1ccc(O)c(O)c1 (stereo not drawn)	15.27	47.45	30.4	0.5	26.5	Active	Dose-dependent effect	65.48	1.23	0.08	235 (≈ 570 µM)	Dose-dependent effect	13.72	70	5.6	56.3	9.21	Active	Non-Toxic	90.2	Activity (Erythrocyte [27]): 79.2%; Activity (Erythrocyte [19]): Dose-dependent effect; Activity (SH-SY5Y [21]): 3.88%; Activity (Erythrocyte [24]): 0.4%
O=C(CCCCC1CCSS1)NCCOC(=O)Cc1ccc(O)c(O)c1 (stereo not drawn)	12.34	46.72	35.4			Active		67.34		0.613	736 (≈ 1840 µM)			70.45	2.5	54.62	1.13	Active	Non-Toxic	100	
COc1ccc(CC(=O)NCCCNC(=O)CCCCC2CCSS2)cc1OC (stereo not drawn)	2.9	1.89	0.73	0.5	4.2	Active	Dose-dependent effect	4.03	1.66		42 (≈ 95.3 µM)	Dose-dependent effect	16.01	1.32	0.45	0.9	> 12	Active	Non-Toxic	2.09	Activity (SH-SY5Y [28]): Active; Activity (SH-SY5Y [29]): Active; Activity (Erythrocyte [19]): Dose-dependent effect; Activity (SH-SY5Y [21]): 3.51%; Activity (Erythrocyte [24]): 0.4%
